Measurements reported in ChEMBL document CHEMBL3045596, “Synthesis and herbicidal activity of 12-(aryloxyacyloxyimino)-1,15-pentadecanlactone derivatives” (J Agric Food Chem, 2009).
≈ marks a conversion by molar mass, not a printed value.

test system: Cucumis sativus; assay: Herbicidal activity against Cucumis sativus (cucumber) assessed as plant dead at 25 to 32 degC measured after 7 days; type: functional, organism-based; details: 168 h
Procedure, shortened: (§1)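 Seedlings grown at 25-32 °C for about 7 days, then thinned to thirty plants per cup at the two-leaf stage. Emulsion (1 mL per cup) applied by Potter spray tower, after which plants were kept at 25-32 °C. Three replicates per concentration.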

SMILES | EC50 [µg/mL]
O=C1CCCCCCCCCCC(=NOC(=O)COc2ccc(Cl)cc2Cl)CCCO1 | 1.5 (≈ 3.18 µM)

test system: Triticum aestivum; assay: Herbicidal activity against Triticum aestivum L. (wheat) assessed as plant dead at 25 to 32 degC measured after 7 days; type: functional, organism-based; details: 168 h; procedure, shortened: as §1

SMILES | EC50 [µg/mL]
O=C1CCCCCCCCCCC(=NOC(=O)COc2ccc(Cl)cc2Cl)CCCO1 | 38.4 (≈ 81.3 µM)

test system: Zea mays; assay: Herbicidal activity against Zea mays (maize) assessed as plant dead at 25 to 32 degC measured after 7 days; type: functional, organism-based; details: 168 h; procedure, shortened: as §1

SMILES | EC50 [µg/mL]
O=C1CCCCCCCCCCC(=NOC(=O)COc2ccc(Cl)cc2Cl)CCCO1 | 0.3 (≈ 0.635 µM)

test system: Oryza sativa; assay: Herbicidal activity against Oryza sativa (rice) assessed as plant dead at 25 to 32 degC measured after 7 days; type: functional, organism-based; details: 168 h; procedure, shortened: as §1

SMILES | EC50 [µg/mL]
O=C1CCCCCCCCCCC(=NOC(=O)COc2ccc(Cl)cc2Cl)CCCO1 | 2.5 (≈ 5.29 µM)

test system: Glycine max; assay: Herbicidal activity against Glycine max (soybean) assessed as plant dead at 25 to 32 degC measured after 7 days; type: functional, organism-based; details: 168 h; procedure, shortened: as §1

SMILES | EC50 [µg/mL]
O=C1CCCCCCCCCCC(=NOC(=O)COc2ccc(Cl)cc2Cl)CCCO1 | 14.4 (≈ 30.5 µM)

test system: Amaranthus tricolor; assay: Herbicidal activity against Amaranthus tricolor assessed as plant dead at 25 to 32 degC measured after 7 days; type: functional, organism-based; details: 168 h; procedure, shortened: as §1

SMILES | EC50 [µg/mL]
CC(Oc1ccc(Cl)cc1)C(=O)ON=C1CCCCCCCCCCC(=O)OCCC1 (stereo unspecified) | 17.8 (≈ 39.4 µM)
O=C1CCCCCCCCCC/C(=N/OC(=O)COc2ccc(Cl)cc2)CCCO1 | 16.3 (≈ 37.2 µM)
Cc1ccccc1OCC(=O)ON=C1CCCCCCCCCCC(=O)OCCC1 | 117 (≈ 281 µM)
CC(Oc1ccccc1)C(=O)ON=C1CCCCCCCCCCC(=O)OCCC1 (stereo unspecified) | 22.4 (≈ 53.6 µM)
O=C1CCCCCCCCCCC(=NOC(=O)COc2ccc(Br)cc2Cl)CCCO1 | 16.9 (≈ 32.7 µM)
O=C(O)COc1ccc(Cl)cc1Cl [2,4-DICHLOROPHENOXYACETIC ACID] | 117 (≈ 531 µM)
O=C1CCCCCCCCCC/C(=N/OC(=O)COc2ccc(Br)cc2Cl)CCCO1 | 14.7 (≈ 28.4 µM)
O=C1CCCCCCCCCC/C(=N\OC(=O)COc2ccc(Cl)cc2)CCCO1 | 15.7 (≈ 35.8 µM)
Cc1ccc(OCC(=O)ON=C2CCCCCCCCCCC(=O)OCCC2)cc1C | 55.4 (≈ 128 µM)
Cc1cc(OC(C)C(=O)ON=C2CCCCCCCCCCC(=O)OCCC2)ccc1Cl (stereo unspecified) | 9.5 (≈ 20.4 µM)
O=C1CCCCCCCCCC/C(=N\OC(=O)COc2ccc(Br)cc2Cl)CCCO1 | 14.4 (≈ 27.9 µM)
CC(Oc1cccc(Cl)c1)C(=O)ON=C1CCCCCCCCCCC(=O)OCCC1 (stereo unspecified) | 25.1 (≈ 55.5 µM)
O=C1CCCCCCCCCCC(=NOC(=O)COc2cccc(Cl)c2)CCCO1 | 23.8 (≈ 54.3 µM)
Cc1cc(Cl)ccc1OCC(=O)O/N=C1/CCCCCCCCCCC(=O)OCCC1 | 18.2 (≈ 40.3 µM)
Cc1cc(Cl)ccc1OCC(=O)ON=C1CCCCCCCCCCC(=O)OC(C)CC1 (stereo unspecified) | 8 (≈ 17.2 µM)
CC1CCC(=NOC(=O)COc2ccc(Cl)cc2)CCCCCCCCCCC(=O)O1 (stereo unspecified) | 12.4 (≈ 27.4 µM)
Cc1cccc(OCC(=O)ON=C2CCCCCCCCCCC(=O)OCCC2)c1C | 52.4 (≈ 121 µM)
O=C1CCCCCCCCCCC(=NOC(=O)COc2ccccc2)CCCO1 | 73.2 (≈ 181 µM)
Cc1cc(Cl)ccc1OCC(=O)O/N=C1\CCCCCCCCCCC(=O)OCCC1 | 18.3 (≈ 40.5 µM)
Cc1cc(OCC(=O)ON=C2CCCCCCCCCCC(=O)OC(C)CC2)ccc1Cl (stereo unspecified) | 3.4 (≈ 7.3 µM)

SMILES | EC50 [µg/mL]
CC1CCC(=NOC(=O)COc2ccc(Cl)cc2Cl)CCCCCCCCCCC(=O)O1 (stereo unspecified) | 8.2 (≈ 16.9 µM)
Cc1cc(OC(C)(C)C(=O)ON=C2CCCCCCCCCCC(=O)OCCC2)ccc1Cl | 50.1 (≈ 104 µM)
CC(C)(Oc1ccc(Cl)cc1)C(=O)ON=C1CCCCCCCCCCC(=O)OCCC1 | 46.5 (≈ 99.8 µM)
Cc1cccc(OC(C)C(=O)ON=C2CCCCCCCCCCC(=O)OCCC2)c1C (stereo unspecified) | 49.6 (≈ 111 µM)
O=C1CCCCCCCCCCC(=NOC(=O)COc2ccc(Cl)cc2Cl)CCCO1 | 7.7 (≈ 16.3 µM)
CC(Oc1ccc(Cl)cc1Cl)C(=O)ON=C1CCCCCCCCCCC(=O)OCCC1 (stereo unspecified) | 13.5 (≈ 27.8 µM)
CC(Oc1ccccc1Cl)C(=O)ON=C1CCCCCCCCCCC(=O)OCCC1 (stereo unspecified) | 18 (≈ 39.8 µM)
COc1ccc(OCC(=O)ON=C2CCCCCCCCCCC(=O)OCCC2)cc1 | 48.8 (≈ 113 µM)
Cc1ccc(OC(C)C(=O)ON=C2CCCCCCCCCCC(=O)OCCC2)cc1 (stereo unspecified) | 35.9 (≈ 83.2 µM)
CC(C)(Oc1ccccc1)C(=O)ON=C1CCCCCCCCCCC(=O)OCCC1 | 34.6 (≈ 80.2 µM)
CC1CCC(=NOC(=O)COc2ccc(Br)cc2Cl)CCCCCCCCCCC(=O)O1 (stereo unspecified) | 14.4 (≈ 27.1 µM)
CC1CCC(=NOC(=O)C(C)Oc2ccc(Cl)cc2)CCCCCCCCCCC(=O)O1 (stereo unspecified) | 4.8 (≈ 10.3 µM)
O=C1CCCCCCCCCCC(=NOC(=O)COc2ccc(Cl)cc2)CCCO1 | 18.2 (≈ 41.6 µM)
Cc1cc(Cl)ccc1OCC(=O)ON=C1CCCCCCCCCCC(=O)OCCC1 | 19.6 (≈ 43.4 µM)
COC(=O)c1ccccc1S(=O)(=O)NC(=O)N(C)c1nc(C)nc(OC)n1 [TRIBENURON METHYL] | 22.4 (≈ 56.7 µM)
Cc1ccc(OCC(=O)ON=C2CCCCCCCCCCC(=O)OCCC2)cc1 | 55.4 (≈ 133 µM)
Cc1ccc(OC(C)(C)C(=O)ON=C2CCCCCCCCCCC(=O)OCCC2)cc1 | 55.4 (≈ 124 µM)
O=C1CCCCCCCCCCC(=NOC(=O)COc2cccc([N+](=O)[O-])c2)CCCO1 | 80.9 (≈ 180 µM)
O=C1CCCCCCCCCCC(=NOC(=O)COc2ccccc2Cl)CCCO1 | 30.6 (≈ 69.9 µM)

test system: Vigna radiata var. radiata; assay: Herbicidal activity against Vigna radiata var. radiata assessed as plant dead at 25 to 32 degC measured after 7 days; type: functional, organism-based; details: 168 h; procedure, shortened: as §1

SMILES | EC50 [µg/mL]
O=C1CCCCCCCCCCC(=NOC(=O)COc2ccc(Cl)cc2Cl)CCCO1 | 2.8 (≈ 5.93 µM)

test system: Lolium arundinaceum; assay: Herbicidal activity against Festuca arundinacea assessed as plant dead at 25 to 32 degC measured after 7 days; type: functional, organism-based; details: L., 168 h; procedure, shortened: as §1

SMILES | EC50 [µg/mL]
O=C1CCCCCCCCCCC(=NOC(=O)COc2ccc(Cl)cc2Cl)CCCO1 | 50.2 (≈ 106 µM)
